In ChEMBL document CHEMBL1156857, “N-Acetamideindolecarboxylic acid allosteric 'finger-loop' inhibitors of the hepatitis C virus NS5B polymerase: discovery and initial optimization studies” (Bioorg Med Chem Lett, 2010):
pEC50, pIC50: −log10 of the molar value.

Columns and labels:
[1] = Inhibition of histidine-tagged HCV NS5Bdelta21 by scintillation proximity assay; set-up: species or system Hepacivirus hominis
Outline: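 Soluble truncated NS5B at 12 nM. Reaction contains 0.01% w/v BSA, with no dodecyl-β-D-maltoside or IGEPAL. Other conditions follow an earlier method. IC50 is the mean of duplicate experiments on two separate weighings.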

[2] = system: Hepatitis C virus; test: Antiviral activity against Hepatitis C virus subtype 1b infected in human Huh7 cells assessed as inhibition of viral RNA replication; assay type: functional, organism-based, Hepacivirus hominis, genotype 1b, Huh-7; details: for pEC50: Hepatitis C virus, genotype 1b, Huh-7, read-out: EC50
Outline: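 Stable subgenomic HCV genotype 1b replicon in Huh-7 cells carrying a modified luciferase reporter. EC50 from duplicate or more determinations. Some inhibitors were also run in a 72 h replicon format, with HCV RNA normalized to total cellular RNA. Cytotoxicity checked as TC50.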

[3] = Inhibition of calf thymus DNA-directed RNA polymerase 2; set-up: species or system Bos taurus

SMILES | pIC50 [1] | EC50 ([2]; huh-7) | pIC50 [3] | pEC50 [2]
O=C(O)c1ccc2c(c1)nc(-c1ccoc1)n2C1CCCCC1 | 5.96 | Not Active | – | –
CN(C)C(=O)Cn1c(-c2ccccc2)c(C2CCCCC2)c2ccc(C(=O)O)cc21 | 7.40 | – | < 3.60 | 5.85
O=C(O)c1ccc2c(C3CCCCC3)c(-c3ccccc3)n(CC(=O)N3CCOCC3)c2c1 | 7.15 | – | < 3.60 | 6.15
O=C(O)c1ccc2c(C3CCCCC3)c(-c3ccoc3)[nH]c2c1 | 7.52 | – | – | 5.17
Cn1c(-c2ccoc2)c(C2CCCCC2)c2ccc(C(=O)N[C@@H](Cc3c[nH]c4ccc(O)cc34)c3cscn3)cc21 | 7.00 | – | – | 7.30
CN(CCc1ccncc1)C(=O)Cn1c(-c2ccoc2)c(C2CCCCC2)c2ccc(C(=O)O)cc21 | 7.52 | – | < 3.60 | 6.20
O=C(O)c1ccc2c(C3CCCCC3)c(-c3ccoc3)n(CC(=O)N3CCCC3)c2c1 | 7.40 | – | < 3.60 | –
CCN(Cc1ccncc1)C(=O)Cn1c(-c2ccoc2)c(C2CCCCC2)c2ccc(C(=O)O)cc21 | 7.40 | – | < 3.60 | –
CCN(CC)CCN(C)C(=O)Cn1c(-c2ccoc2)c(C2CCCCC2)c2ccc(C(=O)O)cc21 | 7.52 | – | < 3.60 | 6.34
CN(C)CCCN(C)C(=O)Cn1c(-c2ccoc2)c(C2CCCCC2)c2ccc(C(=O)O)cc21 | 7.70 | – | < 3.60 | 6.24
Cc1cccc(C)c1Cn1c(-c2ccoc2)c(C2CCCCC2)c2ccc(C(=O)O)cc21 | < 3.86 | – | – | –
O=C(O)c1ccc2c(C3CCCCC3)c(-c3ccoc3)n(CC(=O)N3CCC(N4CCCCC4)CC3)c2c1 | 7.52 | – | < 3.60 | 6.11
O=C(O)c1ccc2c(C3CCCCC3)c(-c3ccoc3)n(Cc3ccccc3)c2c1 | 6.60 | – | – | –
O=C(O)c1ccc2c(C3CCCCC3)c(-c3ccoc3)n(CC(=O)N3CCN(CCO)CC3)c2c1 | 7.70 | – | < 3.60 | 5.89
CN1CCCN(C(=O)Cn2c(-c3ccoc3)c(C3CCCCC3)c3ccc(C(=O)O)cc32)CC1 | 7.70 | – | < 3.60 | 6.48
O=C(O)c1ccc2c(C3CCCCC3)c(-c3ccoc3)n(CC(=O)N3CCC(CCO)CC3)c2c1 | 7.15 | – | < 3.60 | 5.89
Cc1ccccc1Cn1c(-c2ccoc2)c(C2CCCCC2)c2ccc(C(=O)O)cc21 | 6.54 | – | – | –
CN(C)C(=O)Cn1c(-c2cccs2)c(C2CCCCC2)c2ccc(C(=O)O)cc21 | 7.70 | – | < 3.60 | 6.22
COCCN(C)C(=O)Cn1c(-c2ccoc2)c(C2CCCCC2)c2ccc(C(=O)O)cc21 | 7.30 | – | < 3.60 | 5.89
O=C(O)c1ccc2c(C3CCCCC3)c(-c3ccccn3)n(CC(=O)N3CCOCC3)c2c1 | – | – | < 3.60 | –

SMILES | pIC50 [1] | EC50 ([2]; huh-7) | pIC50 [3] | pEC50 [2]
O=C(O)c1ccc2c(C3CCCCC3)c(-c3cnccn3)n(CC(=O)N3CCOCC3)c2c1 | 7.00 | – | < 3.60 | –
O=C(O)c1ccc(Cn2c(-c3ccoc3)c(C3CCCCC3)c3ccc(C(=O)O)cc32)cc1 | 7.40 | – | – | –
O=C(O)c1ccc2c(C3CCCCC3)c(-c3ccoc3)n(CCO)c2c1 | 7.00 | – | – | < 5.00
CCn1c(-c2ccoc2)c(C2CCCCC2)c2ccc(C(=O)O)cc21 | 7.15 | – | – | < 5.00
C=CCn1c(-c2ccoc2)c(C2CCCCC2)c2ccc(C(=O)O)cc21 | 7.10 | – | – | < 5.00
CNC(=O)Cn1c(-c2ccoc2)c(C2CCCCC2)c2ccc(C(=O)O)cc21 | 7.30 | – | < 3.60 | 5.70
CN(C(=O)Cn1c(-c2ccoc2)c(C2CCCCC2)c2ccc(C(=O)O)cc21)C1CCCCC1 | 6.96 | – | < 3.60 | –
CC(C)N(C(=O)Cn1c(-c2ccoc2)c(C2CCCCC2)c2ccc(C(=O)O)cc21)C(C)C | 7.15 | – | < 3.60 | 5.64
O=C(O)c1cccc(Cn2c(-c3ccoc3)c(C3CCCCC3)c3ccc(C(=O)O)cc32)c1 | 7.15 | – | – | –
CCOC(=O)Cn1c(-c2ccoc2)c(C2CCCCC2)c2ccc(C(=O)O)cc21 | 7.05 | – | – | 5.07
O=C(O)c1ccc2c(C3CCCCC3)c(-c3cccs3)n(CC(=O)N3CCOCC3)c2c1 | 7.52 | – | < 3.60 | 6.22
O=C(O)CCn1c(-c2ccoc2)c(C2CCCCC2)c2ccc(C(=O)O)cc21 | 6.68 | – | – | –
CC(C)NC(=O)Cn1c(-c2ccoc2)c(C2CCCCC2)c2ccc(C(=O)O)cc21 | 7.30 | – | < 3.60 | –
O=C(Cn1c(-c2ccoc2)c(C2CCCCC2)c2ccc(C(=O)O)cc21)NCC1CCCCC1 | 6.92 | – | < 3.60 | –
O=C(Cn1c(-c2ccoc2)c(C2CCCCC2)c2ccc(C(=O)O)cc21)NCc1ccccc1 | 7.22 | – | < 3.60 | –
CN(C)C(=O)Cn1c(-c2cc3ccccc3s2)c(C2CCCCC2)c2ccc(C(=O)O)cc21 | 6.68 | – | < 3.60 | 5.60
O=C(O)c1ccc2c(C3CCCCC3)c(-c3ccco3)n(CC(=O)N3CCOCC3)c2c1 | 7.40 | – | < 3.60 | 6.00
O=C(O)c1ccc2c(C3CCCCC3)c(-c3ccsc3)n(CC(=O)N3CCOCC3)c2c1 | 7.40 | – | < 3.60 | 6.48
O=C(O)c1ccc2c(C3CCCCC3)c(-c3ccoc3)n(CC(=O)N3CCCCC3)c2c1 | 7.40 | – | < 3.60 | 6.09
O=C(O)Cn1c(-c2ccoc2)c(C2CCCCC2)c2ccc(C(=O)O)cc21 | 7.22 | – | – | –

SMILES | pIC50 [1] | EC50 ([2]; huh-7) | pIC50 [3] | pEC50 [2]
CN(C)C(=O)Cn1c(-c2ccco2)c(C2CCCCC2)c2ccc(C(=O)O)cc21 | 7.40 | – | < 3.60 | 5.82
O=C(O)c1ccc2c(C3CCCCC3)c(-c3ccccn3)n(CC(=O)N3CCC(N4CCCC4)CC3)c2c1 | – | – | < 3.60 | –
CN(C)C(=O)Cn1c(-c2ccsc2)c(C2CCCCC2)c2ccc(C(=O)O)cc21 | 7.40 | – | < 3.60 | 6.19
O=C(O)c1ccc2c(C3CCCCC3)c(-c3ccoc3)n(CC(=O)N3CCC(O)CC3)c2c1 | 7.70 | – | < 3.60 | 5.70
Nc1ccccc1Cn1c(-c2ccoc2)c(C2CCCCC2)c2ccc(C(=O)O)cc21 | 7.05 | – | – | 5.54
O=C(O)c1ccc2c(C3CCCCC3)c(-c3ccoc3)n(CC(=O)N3CCC(C(=O)O)CC3)c2c1 | 7.52 | – | < 3.60 | < 4.03
O=C(Cn1c(-c2ccoc2)c(C2CCCCC2)c2ccc(C(=O)O)cc21)Nc1ccccc1 | 7.10 | – | < 3.60 | –
CN(C)C(=O)Cn1c(-c2ccccn2)c(C2CCCCC2)c2ccc(C(=O)O)cc21 | 6.62 | – | < 3.60 | 5.47
CN(C)C(=O)Cn1c(-c2cnccn2)c(C2CCCCC2)c2ccc(C(=O)O)cc21 | 6.80 | – | < 3.60 | –
CN(C)CCN(C)C(=O)Cn1c(-c2ccoc2)c(C2CCCCC2)c2ccc(C(=O)O)cc21 | 7.70 | – | < 3.60 | 6.36
C=C(C)n1c(-c2ccoc2)c(C2CCCCC2)c2ccc(C(=O)O)cc21 | 6.44 | – | – | < 5.00
NC(=O)Cn1c(-c2ccoc2)c(C2CCCCC2)c2ccc(C(=O)O)cc21 | 7.40 | – | – | 5.62
COCCNC(=O)Cn1c(-c2ccoc2)c(C2CCCCC2)c2ccc(C(=O)O)cc21 | 7.30 | – | < 3.60 | –
Nc1cccc(Cn2c(-c3ccoc3)c(C3CCCCC3)c3ccc(C(=O)O)cc32)c1 | 6.89 | – | – | < 5.10
O=C(O)c1ccc2c(C3CCCCC3)c(-c3ccoc3)n(Cc3ccccn3)c2c1 | 6.89 | – | – | –
CCCN(C)C(=O)Cn1c(-c2ccoc2)c(C2CCCCC2)c2ccc(C(=O)O)cc21 | 7.30 | – | < 3.60 | 5.77
CC(C)N(C)C(=O)Cn1c(-c2ccoc2)c(C2CCCCC2)c2ccc(C(=O)O)cc21 | 7.52 | – | < 3.60 | 6.10
CC(C(=O)O)n1c(-c2ccoc2)c(C2CCCCC2)c2ccc(C(=O)O)cc21 (racemic) | 5.55 | – | – | –
